From article PMC3967199 (Scientific Reports, 2014)
Read-outs that look alike come from different tables or passages of the source.

Columns and labels:
MCF7 cells = experiment: Peptide-SAQdot605 binding, fluorescence microscopy; type: cell-based
[1] = test system: H1299 and H460 xenografts; type: in vivo, NOD/SCID mice
[2] = test system: human NSCLC tumor samples; experiment: Tumor microarray binding of Peptide-SAQdot 605; details: of 59 human NSCLC tumor samples; 10 nM Peptide-SAQdot 605, 30 minutes
Procedure, shortened: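 Commercial paraffin lung cancer tissue microarray; dewaxed, antigen retrieval in 10 mM citrate pH 6.0 at 65°C for 10 min, blocked in PBS + 2.5% BSA. Stained with peptide conjugated 1:1 to streptavidin-Qdot605 in 50% PBS/50% RPMI with 2.5% bovine serum. Washed, DAPI-mounted, three areas imaged per sample. Red Qdot signal compared against green-channel autofluorescence; scored by five independent scientists.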

Samples scored positive for peptide binding [2]	Sequence	Binding of peptide-SAQdot605 (MCF7 cells)	H460 tumor/H1299 tumor ([1]; animal shown, 24 h)	H460 tumor/lung ([1]; animal shown, 24 h)	H460/lung ([1]; average of mice (± SEM in text), i.v., ex vivo, 24 h)	H460 tumor/H1299 tumor ([1]; average of mice, i.v., ex vivo, 24 h)	Tumor specificity in vivo ([1]; acetylated peptide)	Tumor uptake of non-acetylated peptide ([1]; free amino-terminus, before acetylation)
–	EAMNSAEQSAAVVQWEKRRI [Peptide H460.1]	specific binding	8 fold	15 fold	14 ± 6.5	27	–	–
24%	FHAVPQSFYTAP [HCC15.2]	–	–	–	–	–	accumulates in both H1299 and H460 tumors	No tumor uptake
